# Pf Dd2 inh – P. falciparum Dd2 growth inhibitors, primary screen, SYBR Green fluorescence, single dose replicates. activity change, % at 10 µM. 72 h; stronger effect = lower value. 94,000 tested, 2.3% active; in the data active means activity change below about -80%; inconclusive means no clear call, values can overlap the other calls
# GASC1 inh – inhibitors of GASC-1 (KDM4C) histone demethylase, primary screen, biochemical, single concentration HTS; Lysine-specific demethylase 4C (Homo sapiens), Q9H3R0; GST-KDM4C 2-372, H3K9me3 peptide, LANCE TR-FRET; inhibition, % at 12.5 µM; 96,000 tested, 0.15% active; AID 720574, 2013;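 active means mean replicate inhibition above about 25%, with at least 55% of replicates also reaching it, limit read from the data, passing the limit was not always enough; inconclusive means only one of those two conditions met; inactive means neither condition met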
#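 Material: GST-tagged GASC-1 (JMJD2C) catalytic fragment, aa 2-372 / Quantity: enzyme final amount 10 nM / Medium: HEPES buffer, pH 7.5, plus ascorbate / Doses: one test concentration per compound / Incubation: 30 min reaction, 60 min detection, RT / Measured by: LANCE TR-FRET / Read-out: inhibition from TR-FRET ratio decrease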
# Tcruzi prolif – T. cruzi intracellular proliferation inhibitors, primary screen, cell-based, beta-gal Tulahuen parasites, NIH3T3 host, luminescence | T. cruzi beta-gal in NIH3T3, GalScreen luminescence, 90 h | inhibition, % at 8.34 µM | 77,000 tested, 5.9% active | AID 624255, 2012;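 active means mean inhibition above about 93%, with at least 55% of replicates each passing it, limit read from the data, passing the limit was not always enough; inconclusive means only one of those two conditions holds; inactive means neither condition holds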
# IDH1 R132H inh – inhibitors of IDH1 R132H reductase, primary screen, biochemical, plate reader, single point | inhibition, % at 10 µM | diaphorase/resazurin fluorescence, 60 min | Isocitrate dehydrogenase [NADP] cytoplasmic (Homo sapiens), O75874 | 70,000 tested, 0.18% active; in the data active means inhibition above about 34%; inconclusive means no clear call, values can overlap the other calls; inactive means below about 11%;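 further: 0% = DMSO and 100% = no enzyme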
# Target sequence (O75874 whole entry R132H): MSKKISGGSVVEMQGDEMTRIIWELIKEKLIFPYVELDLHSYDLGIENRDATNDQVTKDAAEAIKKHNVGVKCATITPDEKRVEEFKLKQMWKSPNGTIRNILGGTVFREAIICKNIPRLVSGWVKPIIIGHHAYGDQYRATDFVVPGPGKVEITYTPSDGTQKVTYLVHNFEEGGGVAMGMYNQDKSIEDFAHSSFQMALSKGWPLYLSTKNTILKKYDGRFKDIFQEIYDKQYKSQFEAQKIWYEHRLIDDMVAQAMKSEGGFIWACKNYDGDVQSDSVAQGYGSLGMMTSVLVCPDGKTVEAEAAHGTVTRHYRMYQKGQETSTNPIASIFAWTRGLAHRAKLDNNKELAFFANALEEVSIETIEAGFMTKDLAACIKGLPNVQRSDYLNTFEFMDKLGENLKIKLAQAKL
# An asterisk follows results filed as active; ? = inconclusive; . = no result shown; ! = not confirmed by another sample. Shown are actives, neighbours in structure and some others; about 5.8% of the full set was active somewhere.
SMILES,Pf Dd2 inh,GASC1 inh,Tcruzi prolif,IDH1 R132H inh
COc1cccc(-c2ccc3c(c2)O[C@H](CN(C)Cc2ccncc2)[C@@H](C)CN([C@@H](C)CO)S3(=O)=O)c1,16,2,.,18
COc1ccc(C#Cc2ccc3c(c2)[C@H]2[C@H](CCN2Cc2nccs2)[C@H](CO)N3)cc1,-85*,.,.,.
COc1ccc(S(=O)(=O)N(C)CC(=O)NC2CCCC2)cc1,.,.,.,0
C[C@@H]1CN([C@@H](C)CO)C(=O)c2cccc(NC(=O)Nc3cccc4ccccc34)c2O[C@H]1CN(C)C(=O)NC1CCCCC1,-89*,3,45,-2
COC(=O)COc1cc(Cl)c(C2NC(=S)NC(c3ccccc3)=C2C(C)=O)cc1OC (centres undefined),.,.,.,1
Cc1cc(OCC(=O)Nc2cccc(NC(=O)c3cccc(Cl)c3)c2)ccc1Cl,.,.,.,12
COc1ccc(C(C)(C)C)cc1S(=O)(=O)NC1CC(C)(C)NC(C)(C)C1,.,.,.,0
Cc1ccccc1S(=O)(=O)N1CC[C@@H]2[C@H](CO)Nc3ccc(-c4cccc(C#N)c4)cc3[C@@H]21,-5,-1,17,.
O=C(c1cccc(F)c1)N1CC(=O)N2[C@H](C1)[C@@H](c1ccc(-c3cccnc3)cc1)[C@@H]2CO,-88*,-2,.,.
O=C(Nc1cccc(F)c1)N1CC(=O)N2[C@H](C1)[C@@H](c1ccc(C#CC3CC3)cc1)[C@@H]2CO,-82*,0,.,.
COc1ccc2c3c([nH]c2c1)[C@H](CO)N(C(=O)Nc1ccc(F)cc1)CC31CN(Cc2ccc(F)cc2)C1,-82*,-5,.,.
C[C@@H]1CCCCO[C@H](CN(C)Cc2ccncc2)[C@H](C)CN([C@@H](C)CO)C(=O)c2cc(NC(=O)CCC(F)(F)F)ccc2O1,-4,34*,66,75*
COc1cccc2cc(-c3nnc(SCC(=O)Nc4cccc(SC)c4)n3C)oc12,.,.,.,0
C[C@H]1CCCCO[C@H](CN(C)C(=O)Nc2cccc3ccccc23)[C@@H](C)CN([C@@H](C)CO)C(=O)c2cc(NC(=O)C3CCCCC3)ccc2O1,-86*,-6,97,-1
COc1ccc(C#Cc2cnc3c(c2)C(=O)N([C@H](C)CO)C[C@H](C)[C@H](CN(C)S(=O)(=O)c2ccc(C)cc2)O3)cc1OC,-85*,-1,92,1
C/C=C/c1ccc(C2[C@@H]3CN(C(=O)Nc4ccc(C(F)(F)F)cc4)C[C@H]2N3)cc1 (some centres undefined),-82*!,1,.,.
COc1ccc(C#Cc2ccc3c(c2)[C@H]2[C@H](CCN2C(=O)C2CCC2)[C@@H](CO)N3)cc1,-86*,-2,.,.
O=C(C1CCC1)N1CC[C@@H]2[C@@H](CO)Nc3ccc(-c4cccc(F)c4)cc3[C@@H]21,27,1,75,.
O=C(c1cnccn1)N1CC(=O)N2[C@@H](CO)[C@H](c3ccc(C#CCc4ccccc4)cc3)[C@@H]2C1,-88*,1,.,.
COCC(=O)N1CC2(C1)CN(Cc1cc(F)ccc1F)[C@H](CO)c1[nH]c3cc(OC)ccc3c12,-87*,-1,.,.
CN(C)CCCN1C(=O)[C@@]2(Cc3ccccc31)c1ccccc1C(=O)N(Cc1ccccc1)[C@H]2c1ccc(CO)cc1,.,.,.,1
O=C(C1CC1)N1CCCCN2[C@@H](CO)[C@@H](c3ccc(C#CC4CCCC4)cc3)[C@@H]2C1,-15,0,45,.
COc1ccc2c3c([nH]c2c1)[C@H](CO)N(Cc1cccc(F)c1)CC31CN(CC2CC2)C1,-85*,0,.,.
COc1ccc(C#Cc2cnc3c(c2)C(=O)N([C@H](C)CO)C[C@H](C)[C@H](CN(C)C(=O)c2ccccc2F)O3)cc1,-84*,-2,60,-2
COc1ccc2c3c([nH]c2c1)[C@H](CO)N(Cc1ccccc1)CC31CCN(CC2CC2)CC1,-93*,1,.,.
SMILES,Pf Dd2 inh,GASC1 inh,Tcruzi prolif,IDH1 R132H inh
C[C@H]1CN([C@@H](C)CO)C(=O)Cc2cc(NC(=O)Nc3ccccc3)ccc2O[C@H]1CN(C)Cc1ccc(Oc2ccccc2)cc1,-6,-2,64,-1
COc1cc([N+](=O)[O-])ccc1NC(=O)CCN1C(=O)C2C3C=CC(C4CC34)C2C1=O (centres undefined),.,.,.,0
C[C@@H]1CN([C@@H](C)CO)C(=O)c2cccc(NC(=O)CCCCCC(=O)Nc3ccccc3N)c2O[C@@H]1CN(C)Cc1ccc(C(F)(F)F)cc1,-92*,-1,94,.
CN1CCCCN2[C@@H](CO)[C@@H](c3ccc(/C=C/c4ccccc4)cc3)[C@@H]2C1,-6,-2,82,.
O=C(c1ccccn1)N1CC[C@H]2[C@H](CO)Nc3ccc(C#Cc4cccnc4)cc3[C@H]21,-20,-2,77,.
COc1cc2c(cc1NC(=O)CN(C)S(=O)(=O)c1ccc(Cl)cc1)oc1ccccc12,.,.,.,0
C[C@@H]1CCCCO[C@@H](CN(C)Cc2ccc(C(=O)O)cc2)[C@H](C)CN([C@H](C)CO)C(=O)c2cc(NC(=O)Nc3ccc(C(F)(F)F)cc3)ccc2O1,23,17,42,2
O=C(C1CCCCC1)N1C[C@H]2[C@@H](c3ccccc31)[C@H](CO)N2Cc1ccccc1Cl,-16,6,48,.
COc1ccccc1C#Cc1ccc([C@H]2[C@@H](CO)N(C(=O)C3CCCC3)[C@H]2C#N)cc1,-27,-4,.,.
CC1(C)Cc2c(sc3nc(SCC(=O)c4ccccc4)nc(N)c23)CS1,.,.,.,0
O=C(C1CCOCC1)N1C[C@H]2[C@@H](c3ccccc31)[C@H](CO)N2C(=O)Cc1ccccc1,-4,29*,52,.
C[C@@H]1CN([C@@H](C)CO)S(=O)(=O)c2ccc(C#CC3CC3)cc2O[C@H]1CN(C)C(=O)c1cccc(F)c1,15,-3,.,-1
Cn1c(SCC(=O)n2c3c(c4ccccc42)CCCC3)nnc1-c1ccco1,.,.,.,0
CCCN(C)C[C@H]1Oc2ncc(C#CC3CC3)cc2C(=O)N([C@H](C)CO)C[C@H]1C,-83*,0,63,0
COc1cc(CN2C[C@@H]3N[C@H](C2)C3c2ccc(/C=C/c3ccccc3)cc2)cc(OC)c1 (some centres undefined),-88*!,0,.,.
C[C@@H]1CN([C@@H](C)CO)C(=O)c2c(c3ccccc3n2C)-c2ccccc2CO[C@@H]1CN(C)C(=O)[C@H](C)c1ccccc1,-87*,-4,.,.
O=C(C[C@@H]1CC[C@H]2[C@@H](COC[C@H](O)CN2C(=O)Nc2ccc(Cl)c(Cl)c2)O1)NCc1ccc(Cl)cc1,-1,-2,84,.
COc1ccc(NC(=O)Nc2ccc3c(c2)C(=O)N([C@H](C)CO)C[C@@H](C)[C@H](CN(C)S(=O)(=O)c2ccccc2)OCCCC[C@@H](C)O3)cc1,-83*,-1,-26,1
CCCN(C)C[C@@H]1Oc2ncc(C#Cc3ccc(OC)c(OC)c3)cc2C(=O)N([C@H](C)CO)C[C@@H]1C,-82*,-1,24,2
OC(CNCc1ccc(Cl)cc1Cl)Cn1c(-c2ccc(F)cc2)cc2ccccc21 (centres undefined),.,.,.,0

# High-throughput results from PubChem.
